Measured values as given in ChEMBL document CHEMBL3286287, “Identification of a new selective dopamine D4 receptor ligand” (Bioorg Med Chem, 2014).

What was measured:
[1] = biological target: 5-hydroxytryptamine receptor 7 (Homo sapiens, UniProt P34969); test: Displacement of [3H]LSD from human 5-HT7 receptor by PDSP assay
[2] = biological target: Sigma non-opioid intracellular receptor 1 (Homo sapiens, UniProt Q99720); test: Binding affinity to sigma-1 receptor (unknown origin) by PDSP assay
[3] = Binding affinity to sigma-2 receptor (unknown origin) by PDSP assay; parameters: species or system Homo sapiens
[4] = biological target: T1, D(4) dopamine receptor (Rattus norvegicus, UniProt P30729); test: Displacement of [3H]N-methylspiperone from rat dopamine D4 receptor by PDSP assay
T1 sequence (P30729 whole entry): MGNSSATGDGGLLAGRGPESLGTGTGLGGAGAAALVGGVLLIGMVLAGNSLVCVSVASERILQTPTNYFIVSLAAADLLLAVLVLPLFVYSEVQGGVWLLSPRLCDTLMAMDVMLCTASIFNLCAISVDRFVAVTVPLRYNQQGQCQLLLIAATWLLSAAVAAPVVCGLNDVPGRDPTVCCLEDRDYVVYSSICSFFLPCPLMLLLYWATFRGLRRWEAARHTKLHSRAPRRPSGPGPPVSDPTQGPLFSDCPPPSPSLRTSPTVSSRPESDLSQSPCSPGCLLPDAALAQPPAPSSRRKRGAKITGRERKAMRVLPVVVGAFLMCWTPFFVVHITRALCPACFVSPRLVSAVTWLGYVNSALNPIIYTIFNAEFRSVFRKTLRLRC

[5] = biological target: 5-hydroxytryptamine receptor 2A (Rattus norvegicus, UniProt P14842); test: Displacement of [3H]ketanserin from rat 5-HT2A receptor by PDSP assay
Procedure, shortened: (§1)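 Ki values were determined by the NIMH Psychoactive Drug Screening Program using radioligand displacement. Compounds first went through a primary assay.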

[6] = biological target: T2, 5-hydroxytryptamine receptor 2C (Rattus norvegicus, UniProt P08909); test: Displacement of [3H]mesulergine from rat 5-HT2C receptor by PDSP assay; procedure, shortened: as §1
T2 sequence (P08909 whole entry): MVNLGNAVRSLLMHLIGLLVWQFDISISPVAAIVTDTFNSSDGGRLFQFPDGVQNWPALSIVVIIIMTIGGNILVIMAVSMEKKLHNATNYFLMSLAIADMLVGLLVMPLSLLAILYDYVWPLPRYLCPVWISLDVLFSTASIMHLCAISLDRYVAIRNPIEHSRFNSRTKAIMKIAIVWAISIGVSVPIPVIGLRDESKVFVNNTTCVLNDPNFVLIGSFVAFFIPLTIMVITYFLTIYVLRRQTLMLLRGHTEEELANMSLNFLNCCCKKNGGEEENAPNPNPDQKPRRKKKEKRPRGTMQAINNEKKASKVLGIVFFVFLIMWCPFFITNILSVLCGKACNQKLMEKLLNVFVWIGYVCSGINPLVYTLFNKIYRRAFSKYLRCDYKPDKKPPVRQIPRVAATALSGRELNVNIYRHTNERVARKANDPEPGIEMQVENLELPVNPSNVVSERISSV

[7] = Selectivity ratio of Ki for human dopamine D3 receptor to Ki for rat dopamine D4 receptor
[8] = biological target: D(3) dopamine receptor (Homo sapiens, UniProt P35462); test: Displacement of [3H]N-methylspiperone from human dopamine D3 receptor by PDSP assay
[9] = biological target: D(1A) dopamine receptor (Homo sapiens, UniProt P21728); test: Displacement of [3H]SCH23390 from human dopamine D1 receptor by PDSP assay; settings: for inhibition: concentration not given here
[10] = Selectivity ratio of Ki for human dopamine D2 receptor to Ki for rat dopamine D4 receptor
[11] = biological target: D(1B) dopamine receptor (Homo sapiens, UniProt P21918); test: Displacement of [3H]SCH23390 from human dopamine D5 receptor by PDSP assay; settings: for inhibition: concentration not given here
[12] = biological target: D(2) dopamine receptor (Homo sapiens, UniProt P14416); test: Displacement of [3H]N-methylspiperone from human dopamine D2 receptor by PDSP assay
Sequence of D(2) dopamine receptor (P14416 whole entry): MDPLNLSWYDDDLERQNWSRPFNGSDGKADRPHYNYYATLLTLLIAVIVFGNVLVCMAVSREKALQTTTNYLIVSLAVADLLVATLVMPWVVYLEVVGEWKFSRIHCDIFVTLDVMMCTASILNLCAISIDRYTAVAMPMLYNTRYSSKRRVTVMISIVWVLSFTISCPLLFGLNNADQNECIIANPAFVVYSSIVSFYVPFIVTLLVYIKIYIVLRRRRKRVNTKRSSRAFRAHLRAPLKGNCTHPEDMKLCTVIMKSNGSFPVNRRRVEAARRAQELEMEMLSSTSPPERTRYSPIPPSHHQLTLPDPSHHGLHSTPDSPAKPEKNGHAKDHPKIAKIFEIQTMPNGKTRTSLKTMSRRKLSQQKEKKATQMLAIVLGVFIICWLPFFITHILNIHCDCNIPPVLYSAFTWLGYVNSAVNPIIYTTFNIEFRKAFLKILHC

Sequence of D(1B) dopamine receptor (P21918 whole entry): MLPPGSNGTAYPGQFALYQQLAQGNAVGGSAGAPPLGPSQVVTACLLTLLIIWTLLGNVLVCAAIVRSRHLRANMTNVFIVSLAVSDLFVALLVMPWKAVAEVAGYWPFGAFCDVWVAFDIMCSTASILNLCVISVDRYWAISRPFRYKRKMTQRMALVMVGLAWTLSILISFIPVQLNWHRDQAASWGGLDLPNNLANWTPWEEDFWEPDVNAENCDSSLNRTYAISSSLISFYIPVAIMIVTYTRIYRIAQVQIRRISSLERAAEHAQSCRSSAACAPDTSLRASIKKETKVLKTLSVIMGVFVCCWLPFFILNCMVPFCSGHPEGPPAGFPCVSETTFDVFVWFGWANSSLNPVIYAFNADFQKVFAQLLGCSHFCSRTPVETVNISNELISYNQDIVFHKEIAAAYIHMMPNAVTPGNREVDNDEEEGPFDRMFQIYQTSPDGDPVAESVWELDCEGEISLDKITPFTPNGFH
Sequence of D(1A) dopamine receptor (P21728 whole entry): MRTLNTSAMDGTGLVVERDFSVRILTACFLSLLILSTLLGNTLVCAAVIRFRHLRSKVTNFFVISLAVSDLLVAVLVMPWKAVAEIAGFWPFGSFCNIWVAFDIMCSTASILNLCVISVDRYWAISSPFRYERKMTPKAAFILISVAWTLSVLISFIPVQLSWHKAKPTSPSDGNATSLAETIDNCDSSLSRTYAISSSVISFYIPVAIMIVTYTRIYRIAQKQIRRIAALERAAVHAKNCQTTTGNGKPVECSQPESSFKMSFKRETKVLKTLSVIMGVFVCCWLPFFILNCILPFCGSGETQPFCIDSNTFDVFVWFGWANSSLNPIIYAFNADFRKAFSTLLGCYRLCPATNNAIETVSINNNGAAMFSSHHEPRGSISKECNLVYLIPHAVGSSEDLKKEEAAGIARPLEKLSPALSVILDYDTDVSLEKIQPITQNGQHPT
Sequence of D(3) dopamine receptor (P35462 whole entry): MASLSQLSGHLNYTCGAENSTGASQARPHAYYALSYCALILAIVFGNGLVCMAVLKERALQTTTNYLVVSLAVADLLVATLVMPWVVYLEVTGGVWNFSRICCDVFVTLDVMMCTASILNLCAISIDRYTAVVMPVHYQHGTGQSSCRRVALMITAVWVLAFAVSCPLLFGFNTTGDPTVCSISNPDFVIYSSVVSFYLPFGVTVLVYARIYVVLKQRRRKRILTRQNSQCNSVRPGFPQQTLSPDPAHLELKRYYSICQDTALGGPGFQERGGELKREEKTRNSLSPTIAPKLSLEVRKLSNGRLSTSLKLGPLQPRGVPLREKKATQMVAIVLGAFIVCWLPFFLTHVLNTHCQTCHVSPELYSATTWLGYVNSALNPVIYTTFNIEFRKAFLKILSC
Sequence of 5-hydroxytryptamine receptor 2A (P14842 whole entry): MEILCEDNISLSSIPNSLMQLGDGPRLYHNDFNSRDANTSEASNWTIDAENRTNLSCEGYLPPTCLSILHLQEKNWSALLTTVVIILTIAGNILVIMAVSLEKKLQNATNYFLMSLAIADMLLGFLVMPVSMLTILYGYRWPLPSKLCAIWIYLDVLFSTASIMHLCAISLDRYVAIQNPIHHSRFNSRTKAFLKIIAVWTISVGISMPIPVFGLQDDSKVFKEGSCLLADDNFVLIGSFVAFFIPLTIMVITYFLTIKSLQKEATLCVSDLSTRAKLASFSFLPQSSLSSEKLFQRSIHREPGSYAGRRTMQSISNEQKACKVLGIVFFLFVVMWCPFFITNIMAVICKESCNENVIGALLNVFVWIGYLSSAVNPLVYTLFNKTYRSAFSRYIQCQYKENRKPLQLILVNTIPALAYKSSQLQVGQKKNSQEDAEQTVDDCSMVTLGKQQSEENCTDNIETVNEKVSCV
Sequence of 5-hydroxytryptamine receptor 7 (P34969 whole entry): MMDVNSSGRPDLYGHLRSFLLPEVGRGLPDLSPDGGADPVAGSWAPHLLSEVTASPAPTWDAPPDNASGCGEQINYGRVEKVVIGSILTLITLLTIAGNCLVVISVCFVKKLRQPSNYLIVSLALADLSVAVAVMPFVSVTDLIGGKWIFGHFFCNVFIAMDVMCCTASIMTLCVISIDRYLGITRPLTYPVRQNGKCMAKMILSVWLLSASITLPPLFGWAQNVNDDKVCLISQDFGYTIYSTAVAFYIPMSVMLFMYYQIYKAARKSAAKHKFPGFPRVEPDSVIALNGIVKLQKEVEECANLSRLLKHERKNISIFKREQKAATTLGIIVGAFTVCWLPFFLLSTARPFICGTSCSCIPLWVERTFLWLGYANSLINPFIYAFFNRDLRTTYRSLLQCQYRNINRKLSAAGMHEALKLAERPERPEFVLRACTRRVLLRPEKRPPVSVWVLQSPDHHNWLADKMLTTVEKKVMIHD
Sequence of Sigma non-opioid intracellular receptor 1 (Q99720 whole entry): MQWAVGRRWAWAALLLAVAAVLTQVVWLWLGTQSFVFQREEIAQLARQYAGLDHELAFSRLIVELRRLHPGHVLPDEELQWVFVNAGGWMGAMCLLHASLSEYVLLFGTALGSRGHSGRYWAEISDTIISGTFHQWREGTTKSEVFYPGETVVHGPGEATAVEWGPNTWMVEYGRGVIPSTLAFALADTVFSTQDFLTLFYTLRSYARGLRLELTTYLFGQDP

c1cnc(N2CCN(CCCc3nc4ccccc4s3)CC2)nc1
Ki [1]: 342 nM
Ki [2]: 350 nM
Ki [3]: 162 nM
pKi [3]: 6.79
Ki ([4]; read-out: Ki): 3.9 nM
Ki [5]: 283 nM
Ki [6]: 280 nM

Clc1ccc(N2CCN(CCCCc3nc4ccccc4s3)CC2)cc1
Ratio Ki [7]: 7.8
Ki ([8]; read-out: Ki): 31 nM
Ki ([9]; read-out: Ki): 1900 nM
Ratio Ki [10]: 54.8

Fc1ccc(SCCCN2CCN(c3ncccn3)CC2)cc1
Ratio Ki [7]: 3.2
Ki [11]: 1370 nM
Ki ([9]; read-out: Ki): 495 nM
Ratio Ki [10]: 20.1

FC(F)(F)c1ccc(OCCCN2CCN(c3ccccn3)CC2)cc1
Ratio Ki [7]: 29.6
Ki ([8]; read-out: Ki): 355 nM
Ki [12]: 1090 nM
Ki [11]: > 10000 nM
Ki ([4]; read-out: Ki): 12 nM
Ki ([9]; read-out: Ki): 2340 nM
Ratio Ki [10]: 91

Fc1ccc(CCCCN2CCN(c3ncccn3)CC2)cc1
Ki [11]: 3810 nM
Ki ([9]; read-out: Ki): 134 nM

Clc1ccc(N2CCN(CCCOc3ccccc3)CC2)cc1
Ratio Ki [7]: 130
Ki ([8]; read-out: pKi (converted)): 794 nM
Ki ([4]; read-out: pKi (converted)): 5.5 nM
Ratio Ki [10]: 79.8

Clc1ccc(N2CCN(CCCc3nc4ccccc4o3)CC2)cc1
Ratio Ki [7]: 1.5
Ki ([8]; read-out: Ki): 180 nM
Ki [12]: 3960 nM
Ki [11]: > 10000 nM
Ki ([4]; read-out: Ki): 145 nM
Ki ([9]; read-out: Ki): 1170 nM
Ratio Ki [10]: 27.3

Cc1ccc(N2CCN(CCCCc3ccc(F)cc3)CC2)nc1
Ki [11]: 3260 nM
Ki ([9]; read-out: Ki): 521 nM

Fc1ccc(OCCCN2CCN(c3ccc(Cl)cc3)CC2)cc1
Ki [11]: 2680 nM
Ki ([9]; read-out: Ki): 135 nM

O=C1c2ccc(F)cc2CC1CCN1CCN(c2ccc(Cl)cc2)CC1 (centres undefined)
Ratio Ki [7]: 406
Ki ([8]; read-out: Ki): 2480 nM
Ki [12]: 1540 nM
inhibition [11]: < 50%
Ki ([4]; read-out: Ki): 6.1 nM
Ki ([9]; read-out: Ki): 641 nM
Ratio Ki [10]: 253

Fc1ccc(CCCCN2CCN(c3ccccn3)CC2)cc1
Ki [11]: 1450 nM

Fc1ccc(CCCCN2CCN(c3ccc(Cl)cc3)CC2)cc1
Ratio Ki [7]: 33.5
Ki [11]: 1760 nM
Ki ([9]; read-out: Ki): 589 nM
Ratio Ki [10]: 36.4

c1cnc(N2CCN(CCCCc3nc4ccccc4s3)CC2)nc1
Ki ([4]; read-out: Ki): 0.84 nM

Fc1ccc(OCCCN2CCC(c3ccc(Cl)cc3)CC2)cc1
Ratio Ki [7]: 73.3
Ki [11]: 867 nM
Ki ([9]; read-out: Ki): 126 nM
Ratio Ki [10]: 4.3

Clc1ccc(N2CCN(CCc3nc4ccccc4o3)CC2)cc1
Ratio Ki [7]: 0.6
Ki ([8]; read-out: Ki): 850 nM
inhibition [11]: < 50%
Ki ([4]; read-out: Ki): 1410 nM
inhibition [9]: < 50%

Clc1ccc(N2CCCN(CCCc3cc4ccccc4o3)CC2)cc1
Ratio Ki [7]: 7.9
Ki ([8]; read-out: Ki): 1460 nM
Ki [12]: 2510 nM
Ki [11]: 1520 nM
Ki ([4]; read-out: Ki): 185 nM
Ki ([9]; read-out: Ki): 274 nM
Ratio Ki [10]: 13.5

O=C(CCCN1CCN(c2ccc(Cl)cc2)CC1)c1ccc(F)cc1
Ki ([4]; read-out: Ki): 17.5 nM

Cc1ccc(N2CCN(CCCOc3ccc(F)cc3)CC2)nc1
Ratio Ki [7]: 170
Ki ([8]; read-out: Ki): 187 nM
Ki [12]: 1050 nM
Ki [11]: 2580 nM
Ki ([9]; read-out: Ki): 260 nM
Ratio Ki [10]: 951

Fc1ccc2c(c1)CC(CCN1CCN(c3ccc(Cl)cc3)CC1)C2 (centres undefined)
Ki ([8]; read-out: Ki): 2770 nM
Ki [12]: 1420 nM
inhibition [11]: < 50%
Ki ([4]; read-out: Ki): 13 nM
Ki ([9]; read-out: Ki): 837 nM

Cc1ccc(N2CCN(CCCSc3ccc(F)cc3)CC2)nc1
Ratio Ki [7]: 8.5
Ki ([8]; read-out: Ki): 170 nM
Ki [12]: 1110 nM
Ki [11]: 2160 nM
Ki ([4]; read-out: Ki): 20 nM
Ki ([9]; read-out: Ki): 222 nM
Ratio Ki [10]: 55.3

Fc1ccc(SCCCN2CCN(c3ccccn3)CC2)cc1
Ratio Ki [7]: 28.1
Ki [11]: 3220 nM
Ki ([9]; read-out: Ki): 265 nM
Ratio Ki [10]: 32.1

Clc1ccc(N2CCN(CCc3cc4ccccc4o3)CC2)cc1
inhibition [11]: < 50%
inhibition [9]: < 50%

Fc1ccc(SCCCN2CCN(c3ccc(Cl)cc3)CC2)cc1
Ratio Ki [7]: 48.5
Ki [11]: 2810 nM
Ki ([9]; read-out: Ki): 52 nM
Ratio Ki [10]: 24.3

O=C1c2ccccc2CC1CCN1CCN(c2ccc(Cl)cc2)CC1 (centres undefined)
Ratio Ki [7]: 126
Ki ([8]; read-out: Ki): 4530 nM
Ki [12]: > 10000 nM
inhibition [11]: < 50%
Ki ([4]; read-out: Ki): 36 nM
Ki ([9]; read-out: Ki): 1700 nM
Ki ([9]; read-out: pKi (converted)): 389 nM

[O-][S+](CCCN1CCN(c2ccc(Cl)cc2)CC1)c1ccc(F)cc1 (centres undefined)
Ratio Ki [7]: 103
Ki ([8]; read-out: Ki): 1340 nM
Ki [12]: 635 nM
inhibition [11]: < 50%
Ki ([4]; read-out: Ki): 13 nM
inhibition [9]: < 50%
Ratio Ki [10]: 48.8

Fc1ccc(OCCCN2CCN(c3ncccn3)CC2)cc1
Ratio Ki [7]: 185
inhibition [11]: < 50%
Ki ([9]; read-out: Ki): 259 nM
Ratio Ki [10]: 151

Clc1ccc(N2CCN(CCCCCc3nc4ccccc4o3)CC2)cc1
Ratio Ki [7]: 0.5
Ki ([8]; read-out: Ki): 119 nM
Ki [12]: 3110 nM
Ki [11]: > 10000 nM
Ki ([4]; read-out: Ki): 240 nM
Ki ([9]; read-out: Ki): 7940 nM
Ratio Ki [10]: 13

Clc1ccc(N2C[C@H]3C[C@@H]2CN3CCCc2cc3ccccc3o2)cc1
Ratio Ki [7]: 0.3
inhibition [11]: < 50%
Ki ([4]; read-out: Ki): 2400 nM
inhibition [9]: < 50%
Ratio Ki [10]: > 4.2

Clc1ccc(N2CCN(CCCc3nc4ccccc4s3)CC2)cc1
Ratio Ki [7]: 6.9
Ki ([8]; read-out: Ki): 214 nM
Ki [11]: > 10000 nM
Ki ([9]; read-out: Ki): 1270 nM
Ratio Ki [10]: 74.9

Clc1ccc(N2CCN(CCCc3cc4ccccc4o3)CC2)cc1
Ratio Ki [7]: 29
Ki ([8]; read-out: Ki): 2290 nM
Ki [12]: 1980 nM
inhibition [11]: < 50%
Ki ([4]; read-out: Ki): 78.9 nM
Ki ([9]; read-out: Ki): 1410 nM
Ratio Ki [10]: 25.1

Clc1ccc(N2CCN(CCCCc3nc4ccccc4o3)CC2)cc1
Ratio Ki [7]: 1.1
Ki ([8]; read-out: Ki): 33 nM
inhibition [11]: < 50%
Ki ([4]; read-out: Ki): 30.6 nM
inhibition [9]: < 50%
